IMP-1 inh – IMP-1 metallo-beta-lactamase inhibitors, primary screen, biochemical, epi-absorbance readout, Pseudomonas aeruginosa enzyme; purified IMP-1, nitrocefin hydrolysis, epi-absorbance fluorescence; inhibition, % at 5.6 µM; 290,000 compounds, 0.45% hits; AID 1556, 2009;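 active means inhibition above the mean plus 3 SD of all compounds in the same screening run, cut at about 4.5% in these data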;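 further: 0% = IMP-1 with DMSO and 100% = DMSO wells lacking enzyme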
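System – purified recombinant IMP-1 beta-lactamase · Input – IMP-1 dispensed at 0.2 nM · Timing – 15 min preincubation plus 25 min reaction at 25 °C · Signal – Epi-absorbance fluorescence, 480 nm excitation, 530 nm emission · Measure – percent IMP-1 inhibition derived from blank-referenced optical density · Controls – Enzyme-plus-DMSO low control, enzyme-free DMSO high control · Replication – singlicate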
pPAFAH FP inh – pPAFAH enzyme inhibitors, primary screen, biochemical, fluorescence polarization, human | AID 463082, 2010 | inhibition, % at 3.39 µM | Platelet-activating factor acetylhydrolase (Homo sapiens), Q13093 | recombinant pPAFAH, FP-rhodamine probe fluorescence polarization | 330,000 compounds, 1.5% hits;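 active means inhibition above the mean inhibition across the screen plus 3 SD, cut at about 25% in these data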;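 further: inhibitors block binding of the rhodamine activity-based probe so polarization drops; 0% = enzyme with DMSO and 100% = wells lacking pPAFAH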
Target sequence (Q13093 whole entry, looked up): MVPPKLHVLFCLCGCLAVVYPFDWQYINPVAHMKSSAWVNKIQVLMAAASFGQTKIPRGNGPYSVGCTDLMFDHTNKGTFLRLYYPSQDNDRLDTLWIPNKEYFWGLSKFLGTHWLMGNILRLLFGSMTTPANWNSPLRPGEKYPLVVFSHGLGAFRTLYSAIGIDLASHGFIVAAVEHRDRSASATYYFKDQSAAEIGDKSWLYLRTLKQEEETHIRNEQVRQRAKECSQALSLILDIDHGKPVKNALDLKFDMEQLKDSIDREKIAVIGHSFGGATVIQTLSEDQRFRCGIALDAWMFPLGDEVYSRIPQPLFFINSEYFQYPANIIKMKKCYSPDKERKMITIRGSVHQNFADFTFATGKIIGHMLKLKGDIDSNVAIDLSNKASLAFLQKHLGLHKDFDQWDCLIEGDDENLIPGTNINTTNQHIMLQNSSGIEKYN
PAFAH2 FP inh – PAFAH2 enzyme inhibitors, primary screen, biochemical, fluorescence polarization, human; 340,000 compounds, 0.99% hits; inhibition, % at 3.39 µM; AID 492956, 2010; recombinant PAFAH2, FP-rhodamine activity probe;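 active means inhibition above the mean over all tested compounds plus 3 SD, cut at about 30% in these data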;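 further: inhibitors block probe labeling of enzyme so polarization drops; 0% = enzyme with DMSO and 100% = wells lacking PAFAH2 protein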
VIM-2 inh – VIM-2 metallo-beta-lactamase inhibitors, primary screen, biochemical, epi-absorbance readout, Pseudomonas aeruginosa enzyme | purified VIM-2, nitrocefin hydrolysis, epi-absorbance fluorescence | inhibition, % at 5.6 µM | 290,000 compounds, 0.89% hits;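 active means inhibition above the mean of all tested compounds plus 3 SD, cutoff set per screening run, cut at about 7.5% in these data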;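 further: red hydrolysis product quenches plate fluorescence so inhibitors raise well fluorescence; 0% = enzyme with DMSO and 100% = DMSO without enzyme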
PAFAH1B2 inh – PAFAH1B2 enzyme inhibitors, primary screen, biochemical, fluorescence polarization, human; recombinant PAFAH1B2, FP-rhodamine activity probe; inhibition, % at 3.39 µM; AID 492953, 2010; 340,000 compounds, 1.2% hits; Platelet-activating factor acetylhydrolase IB subunit alpha2 (Homo sapiens), P68402;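 active means inhibition above the mean of all tested compounds plus 3 SD, cut at about 24% in these data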;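 further: 0% = enzyme with DMSO and 100% = wells lacking PAFAH1B2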
PAFAH1B3 inh – PAFAH1B3 enzyme inhibitors, primary screen, biochemical, fluorescence polarization, human. Platelet-activating factor acetylhydrolase IB subunit alpha1 (Homo sapiens), Q15102. recombinant PAFAH1B3, FP-rhodamine probe. inhibition, % at 3.39 µM. 340,000 compounds, 0.28% hits. AID 492972, 2010;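 active means inhibition above the screen-wide average of all tested compounds plus 3 SD, cut at about 25% in these data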;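 further: 0% = enzyme with DMSO only and 100% = wells lacking PAFAH1B3 protein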
An asterisk follows results filed as active; . = not tested or not shown. Compounds with a hit are over-represented: about 3.6% of the library has one in this group of screens.

SMILES | IMP-1 inh | pPAFAH FP inh | PAFAH2 FP inh | VIM-2 inh | PAFAH1B2 inh | PAFAH1B3 inh
O=C(CSc1nnc(CNc2ccc(Cl)cc2)o1)Nc1nc2c(s1)CCCC2 | -4.0 | 22.0 | 12.1 | -8.6 | 24.3* | 5.8
CCN1CCN(C(=O)c2cc3c(=O)oc4ccc(C)cc4c3s2)CC1 | -2.2 | -0.8 | 1.6 | 8.4* | 2.6 | 0.9
CC(C)c1ccc(/C=C2\SC(N3CCCC3)=NC2=O)cc1 | -1.8 | 2.8 | 3.0 | -1.9 | 11.2 | 7.3
COC(=O)c1[nH]c2ccccc2c1NC(=O)CN1CCN(c2cccc(OC)c2)C(C)C1 (configuration not stated) | 5.8* | 0.7 | -0.9 | -2.5 | 1.5 | -6.4
CN(c1ncc(C(F)(F)F)cc1Cl)N1C(=O)c2cccc([N+](=O)[O-])c2C1=O | 36.5* | -3.1 | -0.1 | -3.7 | 8.2 | 0.7
CC(=O)NCCC(=O)N(Cc1ccccc1)c1nc2c(C)cccc2s1 | 1.0 | -2.7 | -4.7 | -2.0 | 1.8 | 4.9
COc1ccccc1N1C(=O)c2cccc3cccc(c23)C1=O | -5.4 | 0.4 | 0.6 | 1.1 | 1.2 | 7.2
CCCCCCCCCCCCCCCC[n+]1cccc(C(=O)N(CC)CC)c1 | -4.0 | 32.1* | -4.7 | -2.1 | 2.6 | 1.9
CC(CS(=O)(=O)c1ccc2c(c1)NC(=O)CS2)C(=O)N1CCN(c2cccc(Cl)c2)CC1 (configuration not stated) | 3.8 | 25.3* | -2.0 | -4.0 | -1.1 | -0.4
O=[N+]([O-])c1cc(/C=N\Nc2nc(-c3ccccc3)cs2)ccc1O | -3.9 | 31.0* | 32.1* | -4.9 | 12.6 | 21.6
CSc1ccc(/C=C(\C(=O)O)c2ccc(S(=O)(=O)N3CCCC3)s2)cc1 | . | 10.0 | 11.0 | . | -1.2 | 1.4
Cc1ccc(NC(=O)c2cc(-c3ccco3)nc3ccccc23)cc1S(=O)(=O)N1CCOCC1 | -3.1 | 26.8* | -7.5 | -1.4 | -6.3 | -0.3
COc1ccc(C2OC34CCCCC3C(C#N)(C#N)C2(C#N)C(=N)O4)cc1 (configuration not stated) | -1.3 | 16.4 | 61.1* | -1.0 | 45.7* | 50.3*
COC1=CC(=O)C=C(OC)C1=O | . | . | 3.9 | . | 0.2 | 8.5
COc1ccccc1-c1cc(-c2ccc(O)cc2)nc(N)c1C#N | 0.5 | 30.2* | 33.0* | 4.8 | 5.9 | 3.4
Cc1ccc(C(=O)/C=C/c2c[nH]c3ccccc23)cc1 | -3.5 | 9.8 | 4.4 | -0.3 | 5.7 | 6.3
O=S(=O)(NCC(c1ccc2c(c1)OCO2)N1CCOCC1)c1ccc(Br)cc1 (configuration not stated) | . | 8.3 | -1.7 | . | 25.1* | 3.0
Cc1c(C(N)=O)c(-c2ccccc2)nn1-c1ccccc1 | -4.8 | 1.4 | -5.8 | -5.5 | -1.5 | 1.3
C=CCn1c(C(c2ccccc2)c2ccccc2)n[nH]c1=S | -2.5 | 5.2 | -0.4 | -5.6 | 7.9 | 4.5
Fc1cccc2sc(Nc3nnc(-c4ccccc4)o3)nc12 | -2.7 | 24.9* | 33.4* | -4.8 | 11.8 | 1.3
COc1ccc(-c2nn(-c3ccccc3)cc2CNC[C@H]2O[C@@H](n3cnc(C(N)=O)n3)[C@H](O)[C@@H]2O)cc1 | . | . | 5.6 | . | 1.7 | 2.7
COc1ccc(C(=O)O)cc1S(=O)(=O)Nc1cc(Cl)ccc1N1CCOCC1 | . | 4.9 | 2.8 | . | -1.5 | -1.6
CCOC(=O)C1CCN(C(=O)C2CCN(c3ncnc4c3nc3n4CCCCC3)CC2)CC1 | -4.1 | 9.3 | -2.7 | -2.2 | 0.6 | 5.5
CCCCC1(C)OC(=O)C(=Cc2ccc(-c3ccc(Cl)c(C(=O)O)c3)o2)C(=O)O1 (configuration not stated) | 28.7* | 1.5 | 20.4 | 2.4 | 2.0 | 3.6
COc1ccc(S(=O)(=O)N(C)CC(=O)NCCN2CCOCC2)cc1C | -1.8 | 3.2 | -7.8 | -0.5 | -0.3 | -2.4
CN(C)C=NC(=O)c1[nH]c2ccc(Cl)cc2c1-c1ccccc1 | -4.0 | 28.7* | 2.7 | -0.8 | -0.8 | -0.7
CC1CCc2c(sc(NC(=O)c3ccc(Cn4cc([N+](=O)[O-])cn4)o3)c2C#N)C1 (configuration not stated) | -0.5 | 31.3* | 12.5 | -1.7 | 15.0 | 0.5

Screening data (PubChem BioAssay)
